Test results published in publication PMC4433875 (European journal of medicinal chemistry, 2015).

Legend:
[1] = tested on: most tested cancer cell lines; settings: read-out: IC50 values for most tested cancer cell lines; original IBR2; cited from earlier work
[2] = tested on: triple-negative human breast cancer cell line MDA-MB-468; assay: XTT cell killing assay, MDA-MB-468; format: cell-based; settings: growth inhibition
How it was run: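 MDA-MB-468 cells were grown in low-glucose DMEM with 10% FBS and 1% penicillin-streptomycin and plated one day before dosing. They received a four-day drug treatment, with the XTT proliferation kit read on day 6 after drug addition. Triplicate sets were compiled to give dose-dependent cytotoxicity.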

[3] = tested on: HeLa cells stably expressing DR-GFP; assay: I-SceI inducible gene conversion; format: cell-based, human; settings: 10 or 20 µM, 24 hours, flow cytometry
How it was run: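 HeLa cells carrying stably integrated DR-GFP, selected with 2 µg/mL puromycin, were transfected with the I-SceI expression vector pCBASce for 24 h to induce DSBs. Cells were then exposed to DMSO or 10 or 20 µM test compound for another 24 h, trypsinized and analysed by flow cytometry for the percentage of GFP-positive cells. Three independent experiments, means±SD.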

RAD51 = molecular target: T1, RAD51 (Homo sapiens, UniProt Q06609); assay: Multimer formation assay; format: biochemical; settings: RAD51:IBR120 1:10 molar ratio, vs DMSO
T1 sequence (Q06609 1-339): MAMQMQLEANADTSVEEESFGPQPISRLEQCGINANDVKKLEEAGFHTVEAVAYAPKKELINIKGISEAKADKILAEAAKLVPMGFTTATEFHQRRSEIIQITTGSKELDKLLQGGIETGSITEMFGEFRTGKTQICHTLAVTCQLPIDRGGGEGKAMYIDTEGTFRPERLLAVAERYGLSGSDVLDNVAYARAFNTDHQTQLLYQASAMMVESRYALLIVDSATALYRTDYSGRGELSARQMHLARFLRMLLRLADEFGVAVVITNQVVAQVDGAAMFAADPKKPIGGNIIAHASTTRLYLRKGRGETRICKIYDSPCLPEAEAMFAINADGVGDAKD
How it was run: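 RAD51 (3.2 µg) was incubated with test compound (1:10 molar ratio) for 15 min at 37°C. Buffer was added (50mM triethanolamine-HCl pH7.5, 0.5mM Mg(OAc)2, 1mM DTT, 2mM ATP, 100 µg/ml BSA) and incubation continued 15 min. The mixture was run on a Superdex 200 gel filtration column equilibrated in the same buffer. Fractions were dot-blotted on PVDF and probed with anti-RAD51 mAb 14B4.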

[4] = tested on: panel of cancer cell lines; assay: XTT assay, panel of cancer cell lines; format: cell-based, human

Compound: O=S(=O)(Cc1ccccc1)N1C=Cc2ccccc2C1c1c[nH]c2ccccc12 (centres unmarked) [IBR2]
- IC50 [1]: 12 to 20 µM

Compound: O=S(=O)(Cc1ccccc1)N1CC=Cc2ccccc2[C@@H]1c1c[nH]c2ccccc12 [IBR115]
- change of activity on increasing the central ring size from six to seven [2]: minimal change of activity

Compound: O=S(=O)(Cc1ccccc1)N1CC=Cc2ccccc2[C@H]1c1c[nH]c2ccccc12 [IBR116]
- change of activity on increasing the central ring size from six to seven [2]: almost complete loss of function

Compound: O=S(=O)(Cc1ccccc1)N1CCc2ccccc2[C@@H]1c1n[nH]c2ccccc12 [IBR117, (R)-1-(1H-Indazol-3-yl)-2-phenylmethanesulfonyl-1,2,3,4-tetrahydro-isoquinoline]
- fold increase in activity compared to parental compound IBR2 [2]: 1.6~2.4 fold

Compound: O=S(=O)(Cc1ccccc1)N1Cc2ccccc2[C@@H]1c1c[nH]c2ccccc12 [IBR120, (R)-3-(2-(benzylsulfonyl)isoindolin-1-yl)-1H-indole]
- HR frequency (GFP positive population) [3]: significantly reduced
- RAD51 multimerization (gel filtration elution profile) (RAD51): can inhibit RAD51 multimerization
- IC50 ([4]; Homo sapiens, read-out: IC50 values in most tested cancer cell lines): 3 to 5 µM
- difference between the IC50 values in normal and cancer cells ([4]; normal MCF10A vs cancer cell lines): Approximately 10 fold
